Tests used:
PC-3 = assay: Cytotoxicity against human PC3 after 48 hrs by MTT assay; type: functional, cell-based; settings: PC-3, 48 h
Method in brief: (§1)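 Log-phase cells in RPMI 1640 with 10% FBS, diluted to 3 × 10⁴ cells/mL and seeded in 96-well plates. After 24 h at 37 °C, 5% CO₂, samples at pre-set concentrations were added to six wells, with 5-fluorouracil as positive reference. Exposure was 48 h. MTT at 2.5 mg/mL in PBS was added for 4 h, formazan dissolved in DMSO, A570 read. IC50 = concentration giving 50% survival. Three experiments in triplicate, mean ± SD.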

[1] = target: Telomerase reverse transcriptase (Homo sapiens, UniProt O14746); assay: Inhibition of telomerase activity expressed in human SGC7901 cells by SYBER green dye based TRAP; type: cell-based, SGC-7901
Chain of Telomerase reverse transcriptase (O14746 whole entry): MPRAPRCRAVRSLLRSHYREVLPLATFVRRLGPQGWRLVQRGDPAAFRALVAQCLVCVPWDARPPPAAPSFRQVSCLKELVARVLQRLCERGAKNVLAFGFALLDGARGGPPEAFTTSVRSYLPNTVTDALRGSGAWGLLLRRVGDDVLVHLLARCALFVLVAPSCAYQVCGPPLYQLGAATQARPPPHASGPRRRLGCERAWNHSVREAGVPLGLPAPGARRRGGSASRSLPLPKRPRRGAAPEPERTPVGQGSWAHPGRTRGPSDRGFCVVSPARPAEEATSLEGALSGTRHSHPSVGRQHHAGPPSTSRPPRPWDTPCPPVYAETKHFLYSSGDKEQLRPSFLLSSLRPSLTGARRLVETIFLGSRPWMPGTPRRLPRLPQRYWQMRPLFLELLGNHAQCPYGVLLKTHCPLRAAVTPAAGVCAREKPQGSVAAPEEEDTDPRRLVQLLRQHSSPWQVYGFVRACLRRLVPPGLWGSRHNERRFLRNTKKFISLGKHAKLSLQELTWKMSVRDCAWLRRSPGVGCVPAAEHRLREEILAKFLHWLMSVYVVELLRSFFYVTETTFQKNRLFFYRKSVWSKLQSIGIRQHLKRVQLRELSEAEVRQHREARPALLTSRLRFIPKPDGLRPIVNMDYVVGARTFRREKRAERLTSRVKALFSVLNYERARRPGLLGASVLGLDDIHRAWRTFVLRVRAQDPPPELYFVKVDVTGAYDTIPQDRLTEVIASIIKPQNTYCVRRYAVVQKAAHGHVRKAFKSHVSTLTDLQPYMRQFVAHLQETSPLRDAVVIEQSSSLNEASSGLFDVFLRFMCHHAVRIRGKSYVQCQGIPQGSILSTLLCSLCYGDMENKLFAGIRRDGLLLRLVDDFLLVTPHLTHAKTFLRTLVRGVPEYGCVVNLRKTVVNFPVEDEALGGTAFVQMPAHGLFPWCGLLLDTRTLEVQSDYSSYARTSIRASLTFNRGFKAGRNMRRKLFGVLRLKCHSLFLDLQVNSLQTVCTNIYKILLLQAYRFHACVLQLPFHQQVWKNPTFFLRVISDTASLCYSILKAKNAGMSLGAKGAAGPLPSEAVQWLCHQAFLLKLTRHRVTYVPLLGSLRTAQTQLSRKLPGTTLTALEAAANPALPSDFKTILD
Method in brief: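 Modified TRAP assay using total cell lysate of SGC-7901 as the telomerase source. Lysate protein was measured by Bio-Rad assay against BSA standards. Extension products were resolved on 10% polyacrylamide gels and stained with SYBR Green. Reported as IC50.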

HepG2 = assay: Cytotoxicity against human HepG2 after 48 hrs by MTT assay; type: functional, cell-based; settings: HepG2, 48 h; method in brief: as §1
SGC-7901 = assay: Cytotoxicity against human SGC7901 after 48 hrs by MTT assay; type: functional, cell-based; settings: SGC-7901, 48 h; method in brief: as §1
[2] = target: DNA polymerase I, thermostable (Thermus aquaticus, UniProt P19821); assay: Inhibition of Thermus aquaticus taq polymerase
Chain of DNA polymerase I, thermostable (P19821 whole entry): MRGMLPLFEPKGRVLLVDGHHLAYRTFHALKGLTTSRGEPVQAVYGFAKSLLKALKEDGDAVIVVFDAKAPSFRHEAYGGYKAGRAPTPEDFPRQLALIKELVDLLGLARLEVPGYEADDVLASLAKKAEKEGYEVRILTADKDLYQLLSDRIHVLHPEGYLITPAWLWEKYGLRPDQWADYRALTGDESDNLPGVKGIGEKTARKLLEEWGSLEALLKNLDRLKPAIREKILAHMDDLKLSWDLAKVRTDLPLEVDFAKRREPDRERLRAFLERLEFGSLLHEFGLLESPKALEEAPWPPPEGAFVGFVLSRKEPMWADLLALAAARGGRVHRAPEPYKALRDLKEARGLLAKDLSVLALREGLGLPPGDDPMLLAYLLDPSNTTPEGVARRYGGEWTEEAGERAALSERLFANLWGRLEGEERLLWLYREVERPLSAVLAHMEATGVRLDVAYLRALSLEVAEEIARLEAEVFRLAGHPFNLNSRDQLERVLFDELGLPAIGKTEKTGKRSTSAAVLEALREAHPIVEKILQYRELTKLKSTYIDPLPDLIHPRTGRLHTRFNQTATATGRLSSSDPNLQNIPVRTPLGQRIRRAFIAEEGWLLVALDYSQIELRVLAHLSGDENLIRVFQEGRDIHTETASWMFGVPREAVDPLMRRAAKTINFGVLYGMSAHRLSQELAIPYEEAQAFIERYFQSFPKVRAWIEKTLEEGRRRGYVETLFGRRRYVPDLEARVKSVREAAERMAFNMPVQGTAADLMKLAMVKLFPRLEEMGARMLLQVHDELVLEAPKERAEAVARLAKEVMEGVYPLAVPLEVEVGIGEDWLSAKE

[3] = Selectivity index, ratio of IC50 for Thermus aquaticus taq polymerase to IC50 for telomerase

Q: Which results are given for `CC1=NN(C(=O)c2ccccc2C)C(c2ccccc2O)C1` (stereo not drawn)?
A: IC50 (PC-3): 106 µM; IC50 [1]: 24.5 µM; IC50 (HepG2): 95.2 µM; IC50 (SGC-7901): 104 µM; IC50 [2]: 50.5 µM; Ratio IC50 [3]: 2.1

Q: What does the source list for `CC1=NN(S(=O)(=O)c2ccccc2)C(c2ccccc2O)C1` (stereo not drawn)?
A: IC50 (PC-3): 50.6 µM; IC50 [1]: 17.3 µM; IC50 (HepG2): 57.2 µM; IC50 (SGC-7901): 66.4 µM; IC50 [2]: 31 µM; Ratio IC50 [3]: 1.8

Q: What does the source list for `CC1=NN(S(=O)(=O)c2ccc(C)cc2)C(c2ccccc2O)C1` (stereo not drawn)?
A: IC50 (PC-3): 85.5 µM; IC50 [1]: 16.8 µM; IC50 (HepG2): 66.8 µM; IC50 (SGC-7901): 73.6 µM; IC50 [2]: 30 µM; Ratio IC50 [3]: 1.9

Q: For `O=c1[nH]cc(F)c(=O)[nH]1` [FLUOROURACIL], which IC50 (PC-3) is on record?
A: 15.7 µM

Q: And the IC50 (HepG2)?
A: 18.9 µM

Q: What about the IC50 (SGC-7901) of the same compound?
A: 31.5 µM

Q: Which results are given for `CC1=NN(C(=O)c2ccc(C)cc2)C(c2ccccc2O)C1` (stereo not drawn)?
A: IC50 (PC-3): 116 µM; IC50 [1]: 31.5 µM; IC50 (HepG2): 78.9 µM; IC50 (SGC-7901): 51.5 µM

Q: Which IC50 (PC-3) does the source give for `CC1=NN(C(=O)Cc2ccc([N+](=O)[O-])cc2)C(c2ccccc2O)C1` (stereo not drawn) here?
A: 132 µM

Q: What about the IC50 (HepG2) of the same compound?
A: 107 µM

Q: And the IC50 (SGC-7901)?
A: 97.3 µM

Q: For `CC1=NN(C(=O)c2ccccc2)C(c2ccccc2O)C1` (stereo not drawn), which IC50 (PC-3) is on record?
A: 30.9 µM

Q: And the IC50 [1]?
A: 4 µM

Q: And the IC50 (HepG2)?
A: 29.4 µM

Q: And the IC50 (SGC-7901)?
A: 21.2 µM

Q: What about the IC50 [2] of the same compound?
A: 8 µM

Q: And the Ratio IC50 [3]?
A: 2

Q: With `CC[n+]1c(-c2ccccc2)c2cc(N)ccc2c2ccc(N)cc21` [HOMIDIUM BROMIDE] as the compound, how does the IC50 [1] read?
A: 2.6 µM

Q: With `CC1=NN(C(=O)CCl)C(c2ccccc2O)C1` (stereo not drawn) as the compound, how does the IC50 (PC-3) read?
A: 20.1 µM

Q: And the IC50 [1]?
A: 9.5 µM

Q: What about the IC50 (HepG2) of the same compound?
A: 47.9 µM

Q: And the IC50 (SGC-7901)?
A: 26.8 µM

Q: What about the IC50 [2] of the same compound?
A: 20.4 µM

Q: And the Ratio IC50 [3]?
A: 2.1

Q: Which results are given for `CC1=NN(C(=O)c2ccccc2Cl)C(c2ccccc2O)C1` (stereo not drawn)?
A: IC50 (PC-3): 84.2 µM; IC50 (HepG2): 95.5 µM; IC50 (SGC-7901): 103 µM; IC50 [2]: 36 µM

Q: For `CC1=NN(C(=O)c2ccccc2)C(c2cccc(C)c2O)C1` (stereo not drawn), which IC50 (PC-3) is on record?
A: 154 µM

Q: What about the IC50 (HepG2) of the same compound?
A: 177 µM

Q: And the IC50 (SGC-7901)?
A: 150 µM

From ChEMBL document CHEMBL1770100, “Design and synthesis of N-phenylacetyl (sulfonyl) 4,5-dihydropyrazole derivatives as potential antitumor agents” (Bioorg Med Chem Lett, 2011)
